Test results reported in article PMC4415995 (Advances in Therapy, 2015).
Marks after values point to notes of the source that are not given here.

Tested on: Japanese patients with T2DM
Assay: Plasma glucose concentrations, 7-day once-daily dosing
Type: in vivo, human
Outline: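 Plasma glucose was measured by a glucose dehydrogenase enzymatic UV method. Sampling was pre-breakfast/pre-dose and 0.5–24 h after breakfast on Day −1, after dosing on Days 1 and 7, and pre-breakfast on Days 11 and 14. Standardized ~600 kcal meals were given, with lunch and dinner at 4 and 12 h. AUC, Cmax and tmax were non-compartmental. MPG was the mean of the 0, 2, 4, 6, 12, 14 and 16 h values. LS mean difference vs placebo with 95% CI.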

## CCOc1ccc(Cc2cc([C@@H]3S[C@H](CO)[C@@H](O)[C@H](O)[C@H]3O)c(OC)cc2C)cc1 [Luseogliflozin, (1S)-1,5-anhydro-1-[5-(4-ethoxybenzyl)-2-methoxy-4-methylphenyl]-1-thio-D-glucitol]
0.5 mg OD, Day 1
  FPG (24 h after dose): 156 ± 23 mg/dL
  FPG (24 h after dose) LS mean difference vs placebo (95% CI): −7.15 (−16.0, 1.71) mg/dL
  MPG0–16h: 224 ± 38.8 mg/dL
  MPG0–16h LS mean difference vs placebo (95% CI): −6.39 (−16.6, 3.79) mg/dL
  Plasma glucose AUC0–4h (after breakfast): 946 ± 175 mg·h/dL
  Plasma glucose AUC0–4h (after breakfast) LS mean difference vs placebo (95% CI): 29.4 (−25.0, 83.8) mg h/dL
  Plasma glucose AUC4–8h (after lunch): 915 ± 207 mg·h/dL
  Plasma glucose AUC4–8h (after lunch) LS mean difference vs placebo (95% CI): −111 (−191, −31.1)* mg h/dL
  Plasma glucose AUC12–16h (after dinner): 989 ± 114 mg·h/dL
  Plasma glucose AUC12–16h (after dinner) LS mean difference vs placebo (95% CI): −16.3 (−69.6, 37.0) mg h/dL
  Plasma glucose C max0–4h (after breakfast): 278 ± 53.0 mg/dL
  Plasma glucose C max4–8h (after lunch): 259 ± 52.3 mg/dL
  Plasma glucose C max4–8h (after lunch) LS mean difference vs placebo (95% CI): −43.5 (−68.5, −18.5)* mg/dL
  Plasma glucose C max12–16h (after dinner): 286 ± 32.5 mg/dL
  Plasma glucose C max12–16h (after dinner) LS mean difference vs placebo (95% CI): −16.0 (−35.0, 3.05) mg/dL
0.5 mg OD, Day 7
  FPG (24 h after dose): 145 ± 18 mg/dL
  FPG (24 h after dose) LS mean difference vs placebo (95% CI): −18.4 (−31.1, −5.75)* mg/dL
  MPG0–16h: 204 ± 35.3 mg/dL
  MPG0–16h LS mean difference vs placebo (95% CI): −25.0 (−42.2, −7.90)* mg/dL
  Plasma glucose AUC0–4h (after breakfast): 810 ± 156 mg·h/dL
  Plasma glucose AUC0–4h (after breakfast) LS mean difference vs placebo (95% CI): −108 (−186, −29.3)* mg h/dL
  Plasma glucose AUC4–8h (after lunch): 887 ± 209 mg·h/dL
  Plasma glucose AUC4–8h (after lunch) LS mean difference vs placebo (95% CI): −165 (−267, −64.2)* mg h/dL
  Plasma glucose AUC12–16h (after dinner): 924 ± 108 mg·h/dL
  Plasma glucose AUC12–16h (after dinner) LS mean difference vs placebo (95% CI): −44.7 (−122, 32.2) mg h/dL
  Plasma glucose C max0–4h (after breakfast): 243 ± 42.1 mg/dL
  Plasma glucose C max4–8h (after lunch): 256 ± 61.7 mg/dL
  Plasma glucose C max4–8h (after lunch) LS mean difference vs placebo (95% CI): −46.2 (−76.1, −16.3)* mg/dL
  Plasma glucose C max12–16h (after dinner): 274 ± 34.6 mg/dL
  Plasma glucose C max12–16h (after dinner) LS mean difference vs placebo (95% CI): −9.79 (−35.5, 15.9) mg/dL
1 mg OD, Day 1
  FPG (24 h after dose): 146 ± 25 mg/dL
  FPG (24 h after dose) LS mean difference vs placebo (95% CI): −7.90 (−16.6, 0.795) mg/dL
  MPG0–16h: 188 ± 30.0 mg/dL
  MPG0–16h LS mean difference vs placebo (95% CI): −18.4 (−28.3, −8.55)* mg/dL
  Plasma glucose AUC0–4h (after breakfast): 812 ± 158 mg·h/dL
  Plasma glucose AUC0–4h (after breakfast) LS mean difference vs placebo (95% CI): −48.9 (−102, 4.37) mg h/dL
  Plasma glucose AUC4–8h (after lunch): 766 ± 131 mg·h/dL
  Plasma glucose AUC4–8h (after lunch) LS mean difference vs placebo (95% CI): −89.1 (−166, −11.9)* mg h/dL
  Plasma glucose AUC12–16h (after dinner): 851 ± 117 mg·h/dL
  Plasma glucose AUC12–16h (after dinner) LS mean difference vs placebo (95% CI): −91.4 (−142, −40.8)* mg h/dL
  Plasma glucose C max0–4h (after breakfast): 255 ± 44.1 mg/dL
  Plasma glucose C max4–8h (after lunch): 223 ± 33.7 mg/dL
  Plasma glucose C max4–8h (after lunch) LS mean difference vs placebo (95% CI): −30.5 (−54.1, −7.02)* mg/dL
  Plasma glucose C max12–16h (after dinner): 255 ± 37.3 mg/dL
  Plasma glucose C max12–16h (after dinner) LS mean difference vs placebo (95% CI): −31.3 (−49.4, −13.3)* mg/dL
1 mg OD, Day 7
  FPG (24 h after dose): 139 ± 14 mg/dL
  FPG (24 h after dose) LS mean difference vs placebo (95% CI): −18.1 (−30.5, −5.62)* mg/dL
  MPG0–16h: 184 ± 24.0 mg/dL
  MPG0–16h LS mean difference vs placebo (95% CI): −27.5 (−44.1, −10.8)* mg/dL
  Plasma glucose AUC0–4h (after breakfast): 780 ± 116 mg·h/dL
  Plasma glucose AUC0–4h (after breakfast) LS mean difference vs placebo (95% CI): −96.7 (−173, −20.0)* mg h/dL
  Plasma glucose AUC4–8h (after lunch): 787 ± 126 mg·h/dL
  Plasma glucose AUC4–8h (after lunch) LS mean difference vs placebo (95% CI): −138 (−236, −40.8)* mg h/dL
  Plasma glucose AUC12–16h (after dinner): 824 ± 125 mg·h/dL
  Plasma glucose AUC12–16h (after dinner) LS mean difference vs placebo (95% CI): −96.2 (−169, −23.2)* mg h/dL
  Plasma glucose C max0–4h (after breakfast): 240 ± 31.3 mg/dL
  Plasma glucose C max4–8h (after lunch): 229 ± 33.7 mg/dL
  Plasma glucose C max4–8h (after lunch) LS mean difference vs placebo (95% CI): −34.7 (−62.8, −6.53)* mg/dL
  Plasma glucose C max12–16h (after dinner): 242 ± 41.3 mg/dL
  Plasma glucose C max12–16h (after dinner) LS mean difference vs placebo (95% CI): −29.4 (−53.8, −5.06)* mg/dL
